Screening results deposited in PubChem BioAssay by Broad Institute.
rRNA inh HTS: inhibits bacterial ribosomal RNA function over humanized ribosomes | actives 1.6% (n = 350,000) | E. coli WT GFP vs humanized-ribosome RFP mutants, fluorescence, 24 h; stronger effect = lower value; DMSO median 0, no signal -100 | GFP signal change (wild-type ribosome), % (test concentration not listed);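 active = significant combined selectivity score with lowered wild-type GFP, culture density cut under 30%, mutant RFP and density less affected; inactive = any of these conditions unmet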
Env fusion inh: inhibitors of HIV Env-mediated cell fusion; inhibition, % at 12.3 µM; HeLa-JRFL Env/CEM21 cell fusion, luciferase; actives 1.1% (n = 360,000);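 active = mean replicate inhibition score of at least 50 and every replicate individually at or above 50; inconclusive = only one of the two criteria met; inactive = mean below 50 and not all replicates reaching 50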
DENV2 CPE rescue: protects cells from dengue virus 2 cytopathic effect; CPE inhibition, % at 9.99 µM; DENV2-infected cells, cytopathic effect rescue, plate reader; actives 1.7% (n = 350,000); in the data active = CPE inhibition above about 20%, passing the limit was not always enough; inconclusive = no clear call, values can overlap the other calls; tested in BHK-21 cells
FN deposition inh: fibronectin deposition inhibition. AH1F fibroblasts, Alexa488-fibronectin deposition fluorescence, overnight. inhibition, % at 12.6 µM. actives 0.086% (n = 350,000). AID 743247;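 active = mean inhibition across replicates of 30% or more, regardless of how many single replicates reach that level; inconclusive = mean under 30% yet at least half of replicates reach 30%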
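Measured by – fluorescence 485/525 nm · System – AH1F fibroblast monolayer, labelled fibronectin deposition · Amount – 10000 cells per well · Buffer or medium – serum-reduced DMEM (2% serum) · Doses – single dose, pinned · Also added – fluorescent fibronectin at 24 nM final · Schedule – 1 h cell attachment, overnight exposure to compound and label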
PglD inh: PglD (C. jejuni) enzyme inhibition | AID 602405 | purified PglD enzyme, DTNB colorimetric CoA detection | actives 0.098% (n = 360,000) | inhibition, % at 12.5 µM; in the data active = inhibition above about 16%, passing the limit was not always enough; inconclusive = no clear call, values can overlap the other calls
PGC1a acetyl inh: modulators of PGC1a acetylation | inhibition, % at 15.6 µM | actives 0.17% (n = 350,000) | AID 651687 | U2OS PGC1a acetylation, AlphaScreen anti-acetyl-lysine; with virally co-expressed GCN5 acetyltransferase;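 active = every replicate shows inhibition of at least 40%; inconclusive = mean inhibition at least 40% but some replicate below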
Hits are given with their value; - = inactive; ? = inconclusive; . = no result shown; ! = a repeat was not active; [ ] = another dose, or the depositor's remark. A selection: hits, their analogues and other compounds. The true share with any hit is near 3.5%.

SMILES	rRNA inh HTS	Env fusion inh	DENV2 CPE rescue	FN deposition inh	PglD inh	PGC1a acetyl inh
COc1cccc(OC)c1C(=O)Nc1cc(Cl)ccc1N1CCOCC1	.	.	.	.	-	.
Cc1noc(C)c1NC(=O)N(C)C[C@H]1OCCCC[C@@H](C)Oc2ccc(NC(=O)Nc3ccc4c(c3)OCO4)cc2C(=O)N([C@@H](C)CO)C[C@H]1C	-	-	-	.	-	-
Cc1cc(C)c(C)c(S(=O)(=O)NCc2ccncc2)c1C	-	57	-	-	.	.
COc1ccc2c3c([nH]c2c1)[C@H](CO)N(C(=O)C1CCC1)CC31CN(C(=O)c2ccccn2)C1	-	.	-	.	.	-
C[C@@H]1CN([C@@H](C)CO)C(=O)c2ccccc2-c2ccccc2CO[C@@H]1CN(C)C(=O)Oc1ccccc1	-	.	-	-	-	-
COc1ccc(C[C@@H]2OC3(C=CC(=O)C=C3)O[C@H]2Cc2ccc(OC)cc2)cc1	.	.	.	.	.	90
N#C[C@H]1[C@H](c2ccc(C#CC3CC3)cc2)[C@H](CO)N1S(=O)(=O)c1ccccc1	-	-	-	-	-	-
Nc1[nH]c(C(=O)c2ccccc2)c(-c2ccc(Cl)cc2)c1C(=O)c1c[nH]c2ccc(F)cc12	.	-	-	-	.	.
C=CCN1C(=O)[C@@]2(O[C@@H](CCn3cc([C@H](O)c4ccccc4)nn3)[C@H]([Si](C)(C)c3ccc(OC)cc3)[C@H]2C)c2cc(N3CCOC3=O)ccc21	.	-	42	.	-	.
O=C(O)CNC(=O)c1ccc(Sc2ccccc2)c([N+](=O)[O-])c1	-	-	-	-	.	.
CCOC(=O)[C@]12CCCC=C1N(CCc1ccc(OC)c(OC)c1)C(=O)[C@H](CC(=O)NCc1ccccc1)C2	-	-	-	-	.	.
CCCC(=O)Nc1ccc2c(c1)OC[C@H](C)N(C(=O)CN(C)C)C[C@@H](C)[C@H](OC)CN(C)C2=O	.	58[16.7 µM]	-	-	-	-
C/C(=N/NC(=O)C1CC1(c1ccccc1)c1ccccc1)c1cccs1 (stereo not drawn)	-	57	-	-	.	.
Cc1oc2cc3oc(=O)c(CCC(=O)NCCCn4ccnc4)c(C)c3cc2c1C	-	.	20.9	.	-	-
COCC(=O)Nc1ccc2c(c1)C(=O)N(C)C[C@@H](OC)[C@@H](C)CN(CC1CC1)[C@@H](C)CO2	-	.	?	-	-	-
CN(C[C@H](Cc1ccccc1)N(C[C@H](Cc1ccccc1)N(CCC(C)(C)C)N=O)N=O)N=O	.	61.9	.	-	-	-
C[C@H](NC(=O)c1ccc(Cl)cc1)C(=O)OCn1nnc2ccccc2c1=O	.	-	-	-	-	-
COc1ccc(S(=O)(=O)Cc2ccc(C(=O)N3CCN(c4cc(Cl)ccc4C)CC3)o2)cc1	-17.4	-	-	-	-	-
CC=Cc1ccc2n(c1=O)C[C@@H]1[C@@H](CO)[C@H](C(=O)NCc3ccccn3)N(CCC)[C@H]21 (mixture of isomers)	-	.	-	.	.	-
CCCc1[nH]n(-c2nc3ccccc3s2)c(=O)c1C=NCC1CCCO1 (stereo not drawn)	-25.3	-	.	-	-	-
COC(=O)c1cn(C)c2ccc(S(=O)(=O)N(C)C3CCCCC3)cc2c1=O	-	.	-	-	.	-
O=c1c2ccccc2nc(COc2ccccc2)n1/N=C/c1ccc(O)c(O)c1	-31	-	.	-	-	-
COc1ccc(C(C)=O)cc1CSc1nnc(-c2ccccc2O)n1-c1ccccc1	-26.6	.	-	.	.	.
C/C=C/c1ccc([C@@H]2[C@@H](CO)N(C(C)=O)[C@@H]2CNC(=O)CC2CC2)cc1	-	.	86	-	-	-
COc1ccc(S(=O)(=O)Nc2cccc3c2O[C@@H](CN(C)S(=O)(=O)c2ccc(OC)cc2)[C@@H](C)CN([C@@H](C)CO)C3=O)cc1	-	.	.	.	.	.
SMILES	rRNA inh HTS	Env fusion inh	DENV2 CPE rescue	FN deposition inh	PglD inh	PGC1a acetyl inh
O=C(Nc1ccccc1)Nc1sccc1-c1nc2ccccc2s1	-21	-	-	-	-	-
COc1cc(CC(C#N)(CO)c2nc3ccccc3[nH]2)ccc1OC(F)F (stereo not drawn)	-	.	47	-	-	-
Cc1ccc(S(=O)(=O)N(C)C[C@@H]2Oc3ccc(NS(=O)(=O)c4cn(C)cn4)cc3C(=O)N([C@H](C)CO)C[C@H]2C)cc1	-	-	.	.	.	-
CC1=C(C(=O)OC2CCCCC2)C(c2ccccc2)NC(=O)N1 (stereo not drawn)	-	-	?	-	-	-
COc1ccc([Si](C)(C)[C@H]2[C@H](CCO)O[C@@]3(C(=O)N(Cc4ccc(NC(C)=O)cc4)c4ccccc43)[C@@H]2C)cc1	.	-	-	.	-	-
CCCCCCCCN1C(=O)[C@H](CC(=O)NCc2cccs2)C[C@@]2(C(=O)OCC)CCCC=C12	-	88.2	-	-	.	.
O=C(C[C@H]1CC[C@@H]2[C@H](COC[C@@H](O)CN2Cc2ccc(Cl)cc2)O1)NCCc1ccccc1	-21.2!	-	-	-	-	-
O=C(c1cccc(C(F)(F)F)c1)N1CCc2c([nH]c3ccccc23)C1C(F)(F)F (stereo not drawn)	-	86	-	-	.	.
CC(C)Oc1ccc(S(=O)(=O)N2CCOCC2)cc1NC(=O)Cc1ccsc1	-	.	42	-	-	-
CC(C)C[C@@H]1COc2cc(NCCO)ccc2S(=O)(=O)N1	-	.	59	-	.	.
C[C@H](CO)N1C[C@H](C)[C@@H](CN(C)C(=O)Nc2ccc3c(c2)OCO3)Oc2ccc(NC(=O)Nc3ccc(F)cc3)cc2CC1=O	-	-	23.3	-	-	-
CCC(c1ccc(O)cc1)C(CC)c1ccc(O)cc1 (stereo not drawn)	-	-	-	-	-	-
O=C(Cc1cccc2ccccc12)OCn1nnc2ccccc2c1=O	-17.9	-	-	-	-	-
CCN1C(=O)c2ccccc2Sc2ccc(C(=O)O)cc21	-	-	-	-	-	-
COc1ccccc1-c1ccc([C@@H]2[C@H](CO)N3CCCCN(Cc4ccncc4)C[C@@H]23)cc1	-	.	-	.	-	-
CC(C)NC(=O)Nc1ccc2c(c1)C(=O)N([C@@H](C)CO)C[C@H](C)[C@H](CN(C)Cc1ccc3c(c1)OCO3)OCCCC[C@H](C)O2	-	-	-	-	-	-
CN(C)C(CNC(=O)c1ccccc1C(F)(F)F)c1ccco1 (stereo not drawn)	-	-	-	-	-	.
